Assay results pooled from the literature.
Protocols differ between the studies behind these lines.
SLC6A2: Sodium-dependent noradrenaline transporter (SLC6A2, Homo sapiens, UniProt P23975)
MPO: Myeloperoxidase (MPO, Homo sapiens, UniProt P05164)
Oprk1: Kappa-type opioid receptor (Oprk1, Mus musculus, UniProt P33534)

With `CCOC(=O)[C@@]12C[C@@H]1[C@@H](n1cnc3c(NCCCCCCc4ccccc4)nc(C#Cc4ccc(Cl)s4)nc31)[C@H](O)[C@@H]2O` the inhibition was 83% (SLC6A2; ligand displacement, radioligand; 10 µM).
For `COc1ccc(Cl)cc1-c1cc(=O)[nH]c(=S)n1CC(N)=O`, the inhibition was 98.2% (MPO; enzyme activity, inhibitor, fluorescence; 15 µM).
`N#CC[C@@]12C[C@@H]1[C@@H](n1cnc3c(Nc4ccccc4)nc(I)nc31)[C@H](O)[C@@H]2O` has an inhibition of 20% (SLC6A2; ligand displacement, radioligand; 10 µM).
The inhibition of `Cc1cc(O)c(-c2ccc([C@@H](C)CN(C)C)cc2)c2c1[nH]c(=O)c1sccc12` is reported as 5.19% (RPS6KC1 (Homo sapiens, UniProt Q96S38); cell-free assay, inhibitor; 0.1 µM, lysate).
For `CCOC(=O)[C@@]12C[C@@H]1[C@@H](n1cnc3c(NCCO)nc(C#Cc4ccc(Cl)s4)nc31)[C@H](O)[C@@H]2O`, the inhibition was 15% (SLC6A2; ligand displacement, radioligand; 10 µM).
`CC(C)[C@@H](CN1CCc2ccccc2C1)NC(=O)c1cccc(-c2cccc(C#N)c2)c1` gave an inhibition of 80.6% (Oprk1; ligand displacement, radioligand; 10 µM).
The inhibition of `Cc1cc(F)cc2c(CCC(=O)N[C@@H]3C(=O)NC[C@H]3O)c(-c3ccc(F)cc3)[nH]c12` is reported as -4% (Neuronal acetylcholine receptor; alpha3/beta4 (Homo sapiens, UniProt P30926+P32297); cell-free assay; 10 µM).
The inhibition of `CC(C)[C@H](CN1CCc2ccccc2C1)NC(=O)c1c(Cl)cncc1Cl` is reported as 69.4% (Oprk1; ligand displacement, radioligand; 10 µM).
With `OC[C@@]12C[C@@H]1[C@@H](n1cnc3c(NCCCCCCc4ccccc4)nc(I)nc31)[C@H](O)[C@@H]2O` the inhibition was 52% (SLC6A2; ligand displacement, radioligand; 10 µM).
With `CC(C)[C@H](CN1CCc2ccccc2C1)NC(=O)C=Cc1ccccc1` the inhibition was 55.7% (Oprk1; ligand displacement, radioligand; 10 µM).
With `N#CC[C@@]12C[C@@H]1[C@@H](n1cnc3c(NC4CC4)nc(C#Cc4ccc(Cl)s4)nc31)[C@H](O)[C@@H]2O` the inhibition was 28% (SLC6A2; ligand displacement, radioligand; 10 µM).
The inhibition of `CC(C)[C@H](CN1CCc2ccccc2C1)NC(=O)c1cccc(-c2ccccc2)c1` is reported as 72.2% (Oprk1; ligand displacement, radioligand; 10 µM).
For `NC/C(=C\F)COc1cccc(Cn2c(=S)[nH]c(=O)c3[nH]cnc32)c1`, the inhibition was 98.6% (MPO; enzyme activity, inhibitor, fluorescence; 0.3704 µM).
For `CC(C)[C@H](CN1CCc2ccccc2C1)NC(=O)c1ccc([N+](=O)[O-])s1`, the inhibition was 64.5% (Oprk1; ligand displacement, radioligand; 10 µM).
For `CC(C)OCCn1c(=S)[nH]c(=O)c2[nH]ccc21`, the inhibition was 82.5% (MPO; enzyme activity, inhibitor, fluorescence; 0.1852 µM).
